# CAL PDZ FP-1: inhibitors of human CAL PDZ peptide binding. purified CAL PDZ, TMR-peptide fluorescence polarization, 1 h. inhibition, % at 20 µM. hit rate 0.02% among 330,000. AID 504414;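 active = highest replicate inhibition of at least 40%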;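 also: plate controls were DMSO neutral control wells for no effect and unlabeled competitor peptide control wells for full effect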
#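 System: purified tagged CAL PDZ domain construct (CerCALP). Schedule: 1 h incubation at room temperature before polarization reading. Medium: 25 mM sodium phosphate pH 7.4, 150 mM NaCl, TCEP, IgG, Thesit. Read-out: percent inhibition from loss of millipolarization. Measured by: FP readout, S and P plane fluorescence. Probe or stimulus: fluorescent TMR peptide probe.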
# A3G deaminase: blocks human APOBEC3G single-stranded DNA deamination. AID 493012. Q9HC16. hit rate 0.28% among 330,000. inhibition, % at 20 µM. recombinant A3G, ssDNA deamination FAM/TAMRA fluorescence;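 active = inhibition of at least 40% at 20 µM, with no more than 30% in the related APOBEC3A deaminase screen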;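 also: plate controls were DMSO wells with A3G for no effect and wells lacking A3G enzyme for full effect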
# APOBEC3A inh: human APOBEC3A DNA deaminase inhibition; P31941; recombinant A3A, FAM/TAMRA ssDNA deamination fluorescence; inhibition, % at 20 µM; hit rate 0.41% among 330,000; AID 493011;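 active = at least 40% inhibition at 20 µM here, with at most 30% in a related deaminase screen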;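 also: plate controls were A3A with DMSO for no effect and wells lacking A3A enzyme for full effect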
# CAL PDZ FP-2: inhibitors of human CAL PDZ peptide binding | AID 602252 | Q9HD26 | inhibition, % at 24.9 µM | hit rate 0.92% among 300,000 | purified CAL PDZ, TMR-peptide fluorescence polarization, 1 h;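 active = mean inhibition of at least 30% with at least half of replicates also reaching 30%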;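 also: 0% = DMSO neutral control and 100% = excess unlabeled competitor peptide PRC23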
# Keap1-Nrf2 PPI: Keap1-Nrf2 (human) interaction inhibition; Q14145; Keap1 Kelch-Nrf2 peptide fluorescence polarization, 1536-well; inhibition, % at 9.4 µM; hit rate 0.15% among 340,000; AID 504523; in the data active = inhibition above about 12%;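 also: human Keap1 Kelch domain with fluorescein labeled Nrf2 9mer peptide probe; 0% = neutral control wells and 100% = peptide positive control; higher means more block of Keap1 binding to Nrf2 peptide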
# Target sequence (Q14145 whole entry, looked up, the tested form may be a part): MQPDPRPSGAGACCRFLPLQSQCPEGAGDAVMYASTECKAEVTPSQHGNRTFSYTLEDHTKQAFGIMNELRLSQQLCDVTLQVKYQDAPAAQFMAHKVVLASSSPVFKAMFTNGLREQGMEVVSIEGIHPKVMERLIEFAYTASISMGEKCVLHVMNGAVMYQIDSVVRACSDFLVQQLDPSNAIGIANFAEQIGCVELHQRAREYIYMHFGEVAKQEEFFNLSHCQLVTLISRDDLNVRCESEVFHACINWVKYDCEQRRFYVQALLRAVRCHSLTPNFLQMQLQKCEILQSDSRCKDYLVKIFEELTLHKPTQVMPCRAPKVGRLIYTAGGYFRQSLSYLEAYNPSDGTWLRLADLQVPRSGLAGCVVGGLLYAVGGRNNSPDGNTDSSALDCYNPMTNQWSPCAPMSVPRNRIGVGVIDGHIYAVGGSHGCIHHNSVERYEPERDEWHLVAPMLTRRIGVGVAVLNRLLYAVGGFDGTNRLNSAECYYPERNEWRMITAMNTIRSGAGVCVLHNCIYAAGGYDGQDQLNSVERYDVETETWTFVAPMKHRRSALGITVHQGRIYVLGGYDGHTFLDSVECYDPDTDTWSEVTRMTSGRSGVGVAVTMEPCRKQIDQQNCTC
# LANA DNA inh: KSHV C-LANA DNA binding inhibition. MBP-C-LANA/FAM-LBS DNA binding, fluorescence polarization. inhibition, % at 9 µM. hit rate 0.078% among 340,000. AID 504423;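 active = highest replicate inhibition at or above 60% at 9 µM, even if other replicates fall short; inactive = all replicates below 60% inhibition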;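 also: 0% = neutral control wells and 100% = 4 µM acridine orange control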
# Keap1 Kelch bind: Keap1 (human) Kelch domain binding. max delta Tm, degrees C. hit rate 8% among 400. Keap1 Kelch thermal shift, delta Tm; hits give high values. shares compounds with Keap1-Nrf2 PPI; in the data active = max delta Tm above about 0.48 degrees C
# Dye-only ctr: counter-screen for Keap1 thermal shift hits: dye-only artifacts | shares compounds with Keap1-Nrf2 PPI | 140 tested, under 10 active | delta Tm, degrees C (test concentration not listed) | Sypro Orange dye-only thermal melt, no protein, delta Tm; top dose 26 µM;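 active = at highest dose tested, delta Tm positive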
# Starred values were filed as active, the others as inactive; / = not tested or not shown. Most compounds without a hit are left out; they make up all but 1.7% or so of the library.
SMILES,CAL PDZ FP-1,A3G deaminase,APOBEC3A inh,CAL PDZ FP-2,Keap1-Nrf2 PPI,LANA DNA inh,Keap1 Kelch bind,others
O=C(CSC1=NCCS1)NC1CCCC1,/,-2,-2,-2,-4,-3,/,
CCCCN(C(=O)CC1CCCCC1)c1c(N)n(CC(C)C)c(=O)[nH]c1=O,-1,-3,1,/,50*,/,-0.14,
O=S(=O)(NCc1cc(-c2ccc(Cl)cc2)no1)c1ccccc1,-2,-3,2,-2,0,-1,/,
COc1ccc(N2C(=O)CSC2c2ccc([N+](=O)[O-])cc2)cc1 (centres undefined),1,-3,-2,-3,-4,3,/,
CNc1nnc(SCC(=O)N2c3ccccc3NC(=O)CC2C)s1 (centres undefined),-1,-7,-1,-4,1,1,/,
Cc1sc(NC(=O)Cc2ccc3c(c2)OCO3)nc1-c1ccc2c(c1)CCN2C(=O)c1ccc(F)cc1,-1,-4,-2,-3,-4,3,/,
Cc1ccccc1N1C(=O)c2cccc3c(N(C)CCO)ccc(c23)C1=O,-3,-19,-12,-3,14*,57,-0.02,
CCSc1ncc(Cl)c(C(=O)Nc2ccccc2OC)n1,0,-6,1,-4,23*,5,-0.2,
COc1ccc(NC(=S)N2CCN(Cc3ccc(C)cc3)CC2)cc1,-1,-1,-1,/,26*,-1,-0.07,Dye-only ctr=-30
Nc1nc(SCC(=O)Nc2cc(C(F)(F)F)ccc2N2CCOCC2)n[nH]1,-1,-6,0,0,14*,0,-0.07,Dye-only ctr=-27
O=c1cc(CN2CCCc3ccccc32)nc2sccn12,0,-3,-2,0,58*,43,0.01,
O=C(NCc1ccc(-c2csnn2)cc1)C1CC1,1,-7,-4,/,-1,4,/,
O=C(COC(=O)c1ccc(O)cc1)Nc1cccc(S(=O)(=O)NC2=NCCCCC2)c1,-1,2,-5,0,0,-3,/,
O=Cc1ccc2cccnc2n1,0,-6,-4,2,-4,-1,/,
COc1cccc(/C=C/C(=O)OCC(=O)N2c3ccccc3NC(=O)C2(C)C)c1,0,-4,4,-4,-1,0,/,
CCCCN1C(=O)/C(=C2/Sc3ccccc3N2C)S/C1=N\c1ncn[nH]1,1,-9,-5,/,41*,21,-0.07,Dye-only ctr=-28
Cc1ccc(-c2cc(C(=O)Nc3ccc4c(c3)OCCO4)c3ccccc3n2)cc1,0,-5,-1,-2,-1,1,/,
Cc1ccccc1-n1c(-c2ccco2)n[nH]c1=S,-2,37,-7,-2,1,0,/,
C[n+]1cccc2ccc3c(c21)OC(N)=C(C#N)C3c1ccccc1 (centres undefined),-1,13,34,/,-1,0,/,
Cc1oc2c(cc(NS(=O)(=O)c3ccc(C(C)C)cc3)c3ccccc32)c1C(=O)O,-2,-2,4,-3,20*,35,0.52*,
COC(=O)c1ccc(/C=C/C(=O)OCC(=O)c2ccc[nH]2)cc1,1,2,-2,-3,-5,1,/,
CC(C)N1CC=C2C(C#N)=C(N)C(C#N)(C#N)C(c3ccccc3)C2C1 (centres undefined),-2,/,/,-1,12*,33,-0.09,Dye-only ctr=-30
Cc1ccc(C(=O)N/C(=C\c2ccc(-c3ccccc3[N+](=O)[O-])o2)C(=O)NCCCN(C)C)cc1,-1,-1,1,1,14*,32,0.02,
CN1C(=O)NC(c2ccccc2[N+](=O)[O-])C2=C1CCCC2=O (centres undefined),2,11,2,10,29*,46,0.01,Dye-only ctr=-34
CCOc1ccccc1C=C1SC(=S)NC1=O,0,/,/,-4,37*,5,0.06,
SMILES,CAL PDZ FP-1,A3G deaminase,APOBEC3A inh,CAL PDZ FP-2,Keap1-Nrf2 PPI,LANA DNA inh,Keap1 Kelch bind,others
O=C(CN1CCN(S(=O)(=O)c2ccccc2)CC1)N1CCCCC1,1,-6,1,-9,-2,0,/,
CC1(c2nnc(-c3ccncc3)o2)CC(c2ccc(F)cc2)=NO1 (centres undefined),0,-11,-3,-1,-4,2,/,
O=C1C=C(Nc2ccccc2)c2ccccc2C1=O,-1,-5,-1,-3,4,1,/,
Cc1ccc(S(=O)(=O)Nc2c(O)ccc3ccccc23)cc1,/,5,0,/,/,/,/,
Cc1nc2ccccc2n2c(O)c(CC(=O)O)cc12,1,1,6,2,22*,58,0.46*,
Cc1ccc(S(=O)(=O)Nc2ccccc2C(=O)Nc2nc(-c3ccc(F)cc3)cs2)cc1,-1,-7,2,-3,-3,1,/,
O=C(COC(=O)/C=C/c1cccc(Cl)c1)NC1CC1,-1,-8,3,/,24*,11,-0.09,Dye-only ctr=-23
Cc1cccc(C)c1NC(=O)CN(C)C(=O)C1CC1C (centres undefined),1,-8,-4,/,2,1,/,
CC(C)NC(=O)N(C)C[C@H]1Oc2ccc(NS(=O)(=O)c3cn(C)cn3)cc2C(=O)N([C@H](C)CO)C[C@@H]1C,-1,-5,0,0,29*,22,-0.11,
CCC(=O)c1cn(CC(=O)Nc2ccc(OC)cc2)c2ccccc12,0,-8,-6,/,55*,26,0.01,
CN(C)c1ccc(S(=O)(=O)N(C)C)cc1NC(=O)Cc1cccc2ccccc12,-2,-9,0,4,1,0,/,
CCOC(=O)c1c(C)[nH]c(C(=O)COC(=O)c2cccnc2Cl)c1C,-2,-5,-1,/,25*,11,-0.07,Dye-only ctr=-27
CN(C)S(=O)(=O)c1ccc(N2CCCC2)c(C(=O)NC2CCC(O)CC2)c1 (centres undefined),-2,-7,12,-3,-1,0,/,
CCCc1cc(NC(=O)COC(=O)c2nccnc2N)n(-c2ccccc2)n1,0,-6,-1,/,57*,26,-0.08,
COc1cccc(/C=C/C(=O)OCC(=O)NC(=O)NC2CCCC2)c1,1,-5,-3,/,36*,16,-0.15,Dye-only ctr=-28
COc1ccc(C(=O)c2ccsc2N)cc1,0,-7,-4,-6,14*,57,-0.04,
Cc1ccc(C2=CC(c3cccs3)n3nnnc3N2)cc1 (centres undefined),-1,-12,-7,2,35*,33,-0.06,Dye-only ctr=-26
O=C(Nc1ncn[nH]1)c1ccc(S(=O)(=O)N2CCOCC2)cc1,-1,-5,2,3,-5,1,/,
COc1cc(NC(=O)CSc2nc3cc(C)ccc3cc2C)c(C(=O)O)cc1OC,-2,-2,1,-4,16*,10,-0.12,Dye-only ctr=-21

# Assay outcomes as filed in PubChem.
